From ChEMBL document CHEMBL2021842, “COMPARE analysis of the toxicity of an iminoquinone derivative of the imidazo[5,4-f]benzimidazoles with NAD(P)H:quinone oxidoreductase 1 (NQO1) activity and computational docking of quinones as NQO1 substrates” (Bioorg Med Chem, 2012)

Key:
OVCAR-5 = experiment: Growth inhibition of human OVCAR5 cells assessed as cell growth at 10 uM relative to untreated control; assay type: functional; conditions: read-out: Activity
Method in brief: (§1)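 First stage of the NCI DTP 60 human tumour cell-line screen. Cells were exposed to a single dose of 10 µM. Output is reported as growth % relative to control.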

NCI-H226 = experiment: Growth inhibition of human NCI-H226 cells assessed as cell growth at 10 uM relative to untreated control; assay type: functional; conditions: read-out: Activity; method in brief: as §1
NCI-H522 = experiment: Growth inhibition of human NCI-H522 cells assessed as cell growth at 10 uM relative to untreated control; assay type: functional; conditions: read-out: Activity; method in brief: as §1
U-251 = experiment: Growth inhibition of human U251 cells assessed as cell growth at 10 uM relative to untreated control; assay type: functional; conditions: read-out: Activity
Method in brief: (§2)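 This is the first stage of the NCI DTP 60-human-tumour-cell-line screen, covering nine tissue types. Cells receive a single dose of the test compound, and the output is reported as mean growth %.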

RXF 393 = experiment: Growth inhibition of human RXF393 cells assessed as cell growth at 10 uM relative to untreated control; assay type: functional; conditions: read-out: Activity; method in brief: as §1
UACC-62 = experiment: Growth inhibition of human UACC62 cells assessed as cell growth at 10 uM relative to untreated control; assay type: functional; conditions: read-out: Activity; method in brief: as §2
EKVX = experiment: Growth inhibition of human EKVX cells assessed as cell growth at 10 uM relative to untreated control; assay type: functional; conditions: read-out: Activity
Method in brief: (§3)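 NCI DTP 60-cell-line screen, first stage: a single 10 µM dose of compound given to the human tumour panel. Result reported as percent growth relative to control, on a mean growth graph.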

NCI-H322M = experiment: Growth inhibition of human NCI-H322M cells assessed as cell growth at 10 uM relative to untreated control; assay type: functional; conditions: read-out: Activity; method in brief: as §1
MDA-MB-468 = experiment: Growth inhibition of human MDA-MB-468 cells assessed as cell growth at 10 uM relative to untreated control; assay type: functional; conditions: read-out: Activity; method in brief: as §1
LOX IMVI = experiment: Growth inhibition of human LOXIMVI cells assessed as cell growth at 10 uM relative to untreated control; assay type: functional; conditions: read-out: Activity; method in brief: as §3
HT-29 = experiment: Growth inhibition of human HT-29 cells assessed as cell growth at 10 uM relative to untreated control; assay type: functional; conditions: read-out: Activity; method in brief: as §3
DU-145 = experiment: Cytotoxicity against human DU145 cells assessed as reduction in mean cell viability after 72 hrs by MTT assay; assay type: functional, cell-based; conditions: DU-145, 72 h
Method in brief: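 DU-145 prostate cells in RPMI-1640 with 10% heat-inactivated FBS, penicillin–streptomycin and 2 mM L-glutamine. Seeded at 2000 cells/well and left 24 h to adhere. Compound added in ethanol (1% final) for 72 h at 37 °C, 5% CO₂, with ethanol-only controls. Formazan dissolved in DMSO and read at 550 nm (690 nm reference). IC₅₀ derived by nonlinear regression of viability versus vehicle.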

TK-10 = experiment: Growth inhibition of human TK10 cells assessed as cell growth at 10 uM relative to untreated control; assay type: functional; conditions: read-out: Activity; method in brief: as §2
CCRF-CEM = experiment: Growth inhibition of human CCRF-CEM cells assessed as cell growth at 10 uM relative to untreated control; assay type: functional; conditions: read-out: Activity; method in brief: as §3
SF-539 = experiment: Growth inhibition of human SF539 cells assessed as cell growth at 10 uM relative to untreated control; assay type: functional; conditions: read-out: Activity; method in brief: as §1
UO-31 = experiment: Growth inhibition of human UO31 cells assessed as cell growth at 10 uM relative to untreated control; assay type: functional; conditions: read-out: Activity; method in brief: as §2
SK-MEL-5 = experiment: Growth inhibition of human SK-MEL-5 cells assessed as cell growth at 10 uM relative to untreated control; assay type: functional; conditions: read-out: Activity; method in brief: as §1
HL-60(TB) = experiment: Growth inhibition of human HL-60(TB) cells assessed as cell growth at 10 uM relative to untreated control; assay type: functional; conditions: read-out: Activity
Method in brief: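 NCI DTP NCI-60 screen, first stage: a single dose applied to 60 human tumour cell lines from nine tissue types. Output is reported as growth %.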

A549 = experiment: Growth inhibition of human A549 cells assessed as cell growth at 10 uM relative to untreated control; assay type: functional; conditions: read-out: Activity; method in brief: as §3
MOLT-4 = experiment: Growth inhibition of human MOLT4 cells assessed as cell growth at 10 uM relative to untreated control; assay type: functional; conditions: read-out: Activity; method in brief: as §1
COLO 205 = experiment: Growth inhibition of human COLO205 cells assessed as cell growth at 10 uM relative to untreated control; assay type: functional; conditions: read-out: Activity; method in brief: as §3
[1] = Growth inhibition of human […] cells assessed as cell growth at 10 uM relative to untreated control; assay type: functional; conditions: read-out: Activity; method in brief: as §1
SNB-75 = experiment: Growth inhibition of human SNB75 cells assessed as cell growth at 10 uM relative to untreated control; assay type: functional; conditions: read-out: Activity; method in brief: as §2
MDA-MB-435 = experiment: Growth inhibition of human MDA-MB-435 cells assessed as cell growth at 10 uM relative to untreated control; assay type: functional; conditions: read-out: Activity; method in brief: as §1
SK-MEL-2 = experiment: Growth inhibition of human SK-MEL-2 cells assessed as cell growth at 10 uM relative to untreated control; assay type: functional; conditions: read-out: Activity; method in brief: as §1
UACC-257 = experiment: Growth inhibition of human UACC257 cells assessed as cell growth at 10 uM relative to untreated control; assay type: functional; conditions: read-out: Activity; method in brief: as §2
M14 = experiment: Growth inhibition of human M14 cells assessed as cell growth at 10 uM relative to untreated control; assay type: functional; conditions: read-out: Activity; method in brief: as §3
HCC 2998 = experiment: Growth inhibition of human HCC2998 cells assessed as cell growth at 10 uM relative to untreated control; assay type: functional; conditions: read-out: Activity; method in brief: as §3
ACHN = experiment: Growth inhibition of human ACHN cells assessed as cell growth at 10 uM relative to untreated control; assay type: functional; conditions: read-out: Activity; method in brief: as §3
NCI-H23 = experiment: Growth inhibition of human NCI-H23 cells assessed as cell growth at 10 uM relative to untreated control; assay type: functional; conditions: read-out: Activity; method in brief: as §1
SW-620 = experiment: Growth inhibition of human SW620 cells assessed as cell growth at 10 uM relative to untreated control; assay type: functional; conditions: read-out: Activity; method in brief: as §2
NCI-H460 = experiment: Growth inhibition of human NCI-H460 cells assessed as cell growth at 10 uM relative to untreated control; assay type: functional; conditions: read-out: Activity; method in brief: as §1
[2] = Growth inhibition of human Hs 578T cells assessed as cell growth at 10 uM relative to untreated control; assay type: functional; conditions: read-out: Activity; method in brief: as §3
SNB-19 = experiment: Growth inhibition of human SNB19 cells assessed as cell growth at 10 uM relative to untreated control; assay type: functional; conditions: read-out: Activity; method in brief: as §2
SF-268 = experiment: Growth inhibition of human SF268 cells assessed as cell growth at 10 uM relative to untreated control; assay type: functional; conditions: read-out: Activity; method in brief: as §1
SK-OV-3 = experiment: Growth inhibition of human SKOV3 cells assessed as cell growth at 10 uM relative to untreated control; assay type: functional; conditions: read-out: Activity; method in brief: as §1
SF-295 = experiment: Growth inhibition of human SF295 cells assessed as cell growth at 10 uM relative to untreated control; assay type: functional; conditions: read-out: Activity; method in brief: as §1
T47D = experiment: Growth inhibition of human T47D cells assessed as cell growth at 10 uM relative to untreated control; assay type: functional; conditions: read-out: Activity; method in brief: as §2
A498 = experiment: Growth inhibition of human A498 cells assessed as cell growth at 10 uM relative to untreated control; assay type: functional; conditions: read-out: Activity; method in brief: as §3
K562 = experiment: Growth inhibition of human K562 cells assessed as cell growth at 10 uM relative to untreated control; assay type: functional; conditions: read-out: Activity; method in brief: as §3
MDA-MB-231 = experiment: Growth inhibition of human MDA-MB-231 cells assessed as cell growth at 10 uM relative to untreated control; assay type: functional; conditions: read-out: Activity; method in brief: as §1
PC-3 = experiment: Growth inhibition of human PC3 cells assessed as cell growth at 10 uM relative to untreated control; assay type: functional; conditions: read-out: Activity; method in brief: as §1

## N=C1c2nc3n(c2C(=O)c2nc4n(c21)CCCC4)CCCC3
OVCAR-5
  growth at 10 µM: -57.8%
NCI-H226
  growth at 10 µM: 57.1%
NCI-H522
  growth at 10 µM: 10.5%
U-251
  growth at 10 µM: 50.6%
RXF 393
  growth at 10 µM: 94.8%
UACC-62
  growth at 10 µM: -85.1%
EKVX
  growth at 10 µM: 95.6%
NCI-H322M
  growth at 10 µM: 27.7%
MDA-MB-468
  growth at 10 µM: 68.1%
LOX IMVI
  growth at 10 µM: -68%
HT-29
  growth at 10 µM: -13.7%
DU-145
  IC50: 0.3 µM
TK-10
  growth at 10 µM: 128%
CCRF-CEM
  growth at 10 µM: 92.9%
SF-539
  growth at 10 µM: -21.7%
UO-31
  growth at 10 µM: 46.9%
SK-MEL-5
  growth at 10 µM: -98%
HL-60(TB)
  growth at 10 µM: 96.3%
A549
  growth at 10 µM: -30.6%
MOLT-4
  growth at 10 µM: 85.4%
COLO 205
  growth at 10 µM: -88.6%
[1]
  growth at 10 µM: 82.2%
SNB-75
  growth at 10 µM: -97%
MDA-MB-435
  growth at 10 µM: -82.5%
SK-MEL-2
  growth at 10 µM: 82.7%
UACC-257
  growth at 10 µM: -6.6%
M14
  growth at 10 µM: -95.6%
HCC 2998
  growth at 10 µM: 87.3%
ACHN
  growth at 10 µM: 69.4%
NCI-H23
  growth at 10 µM: -70.4%
SW-620
  growth at 10 µM: 23.7%
NCI-H460
  growth at 10 µM: 4.62%
[2]
  growth at 10 µM: -28.6%
SNB-19
  growth at 10 µM: 30%
SF-268
  growth at 10 µM: 71.3%
SK-OV-3
  growth at 10 µM: 95%
SF-295
  growth at 10 µM: -85.7%
T47D
  growth at 10 µM: 71.9%
A498
  growth at 10 µM: 52%
K562
  growth at 10 µM: 81.4%
MDA-MB-231
  growth at 10 µM: 82.6%
PC-3
  growth at 10 µM: 90.5%

## O=C1c2nc3n(c2C(=O)c2nc4n(c21)CCCC4)CCCC3
OVCAR-5
  growth at 10 µM: 110%
NCI-H226
  growth at 10 µM: 111%
NCI-H522
  growth at 10 µM: 92.3%
U-251
  growth at 10 µM: 97.5%
RXF 393
  growth at 10 µM: 107%
UACC-62
  growth at 10 µM: 99.8%
EKVX
  growth at 10 µM: 99.9%
NCI-H322M
  growth at 10 µM: 106%
MDA-MB-468
  growth at 10 µM: 95.6%
LOX IMVI
  growth at 10 µM: 96.1%
HT-29
  growth at 10 µM: 104%
DU-145
  IC50: 1.99 µM
TK-10
  growth at 10 µM: 100%
CCRF-CEM
  growth at 10 µM: 103%
SF-539
  growth at 10 µM: 121%
UO-31
  growth at 10 µM: 90.9%
SK-MEL-5
  growth at 10 µM: 87.6%
HL-60(TB)
  growth at 10 µM: 107%
A549
  growth at 10 µM: 99.7%
MOLT-4
  growth at 10 µM: 111%
COLO 205
  growth at 10 µM: 116%
[1]
  growth at 10 µM: 97.6%
SNB-75
  growth at 10 µM: 97%
MDA-MB-435
  growth at 10 µM: 105%
SK-MEL-2
  growth at 10 µM: 108%
UACC-257
  growth at 10 µM: 96.9%
M14
  growth at 10 µM: 108%
HCC 2998
  growth at 10 µM: 88.3%
ACHN
  growth at 10 µM: 99%
NCI-H23
  growth at 10 µM: 100%
SW-620
  growth at 10 µM: 104%
NCI-H460
  growth at 10 µM: 95%
[2]
  growth at 10 µM: 102%
SNB-19
  growth at 10 µM: 98.6%
SF-268
  growth at 10 µM: 92.3%
SK-OV-3
  growth at 10 µM: 102%
SF-295
  growth at 10 µM: 87.9%
T47D
  growth at 10 µM: 99.3%
A498
  growth at 10 µM: 99.9%
K562
  growth at 10 µM: 107%
MDA-MB-231
  growth at 10 µM: 96.8%
PC-3
  growth at 10 µM: 102%
